The source of these data is ChEMBL document CHEMBL4014307, “Diindolylmethane Derivatives: Potent Agonists of the Immunostimulatory Orphan G Protein-Coupled Receptor GPR84” (J Med Chem, 2017).

The target of assay [1] is T1, Free fatty acid receptor 4 (Homo sapiens) (UniProt Q5NUL3).
T1 sequence (whole entry): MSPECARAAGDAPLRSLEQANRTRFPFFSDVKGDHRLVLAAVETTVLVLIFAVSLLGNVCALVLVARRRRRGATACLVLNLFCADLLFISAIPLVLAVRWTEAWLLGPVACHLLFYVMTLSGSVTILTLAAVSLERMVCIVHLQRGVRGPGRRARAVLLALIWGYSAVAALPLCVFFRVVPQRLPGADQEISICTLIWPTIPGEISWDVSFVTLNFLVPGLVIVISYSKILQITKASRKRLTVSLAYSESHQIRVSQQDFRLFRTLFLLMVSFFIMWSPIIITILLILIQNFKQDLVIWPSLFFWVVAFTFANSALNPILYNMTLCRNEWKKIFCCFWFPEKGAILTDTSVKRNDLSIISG
Put plainly: Antagonist activity at human FFAR4 expressed in CHO cells assessed as inhibition of TUG-89-induced beta-arrestin recruitment at 10 uM preincubated for 30 mins followed by TUG-89 addition measured after 90 mins by beta-galactosidase complementation assay. It counts as cell-based.

The target of assay [2] is T2, G-protein coupled receptor 84 (Homo sapiens, UniProt Q9NQS5). Put plainly: Antagonist activity at Gi coupled human GPR84 expressed in CHO cells assessed as inhibition of decanoic acid-induced receptor activation at 10 uM. It counts as cell-based.
Assay [3] deals with T1, Free fatty acid receptor 4 (Homo sapiens). Put plainly: Agonist activity at human FFAR4 expressed in CHO cells assessed as beta-arrestin recruitment at 10 uM after 90 mins by beta-galactosidase complementation assay. In kind it is cell-based. The procedure, abridged:
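Human FFAR4 in CHO β-galactosidase complementation cells, 30,000 per well, serum-free F12 ~4 h before assay; final DMSO 1 %, compounds 10 µM. Agonist mode: 90 min with agonist, then detection 60 min rt dark; luminescence. 3–4 experiments in duplicate.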
For orientation: Arrestin recruitment assays detect the binding of arrestin to an activated receptor.

In assay [4] the target is T2, G-protein coupled receptor 84. Put plainly: Agonist activity at Gi coupled human GPR84 expressed in CHO cells assessed as inhibition of forskolin-induced cAMP accumulation after 15 mins in presence of [3H]-cAMP by radiometric assay. It counts as functional, cell-based. The procedure, abridged:
(§1)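 Forskolin (10 µM) added with or without test compound for 15 min. Cells lysed in hot (90 °C) EDTA/Triton X-100 solution. cAMP measured radiometrically with bovine adrenal binding protein and [³H]cAMP, expressed as % of forskolin-alone response.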

Assay [5] shares this target. Put plainly: Agonist activity at Gi coupled human GPR84 expressed in CHO cells assessed as inhibition of forskolin-induced cAMP accumulation at 10 uM after 15 mins in presence of [3H]-cAMP by radiometric assay relative to decanoic acid. In kind it is functional, cell-based. Put shortly: as §1
On the technique in general: Cyclic AMP is a second messenger, typically raised through Gs and lowered through Gi signalling.

Assay [6] has as its target Free fatty acid receptor 1 (Homo sapiens, UniProt O14842). Put plainly: Agonist activity at Gq protein coupled human FFAR1 expressed in human 1321N1 cells assessed as induction of intracellular calcium level at 10 uM measured at 1.2 secs time interval by Fluo-4-AM dye based fluorescence assay. It counts as functional, cell-based. Put shortly:
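1321N1 astrocytoma cells retrovirally expressing human FFAR1, 50,000 per well, loaded 60 min at rt in dark with 3 µM Fluo-4-AM and 0.06 % Pluronic F-127 in HBSS. Compounds at 10 µM final; antagonist mode uses 30 min preincubation before TUG-424 (final 1 µM). Fluorescence at 520 nm (excitation 485 nm), 90 reads at 1.2 s intervals. Normalized to TUG-424 at 10 µM (agonist) or 1 µM (antagonist).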
In general terms: Calcium assays in cells follow changes in intracellular calcium, usually with a dye or a luminescent sensor.

The structures appear in SMILES notation. Activity calls are given as the source filed them.

Sequence of Free fatty acid receptor 1 (O14842 whole entry): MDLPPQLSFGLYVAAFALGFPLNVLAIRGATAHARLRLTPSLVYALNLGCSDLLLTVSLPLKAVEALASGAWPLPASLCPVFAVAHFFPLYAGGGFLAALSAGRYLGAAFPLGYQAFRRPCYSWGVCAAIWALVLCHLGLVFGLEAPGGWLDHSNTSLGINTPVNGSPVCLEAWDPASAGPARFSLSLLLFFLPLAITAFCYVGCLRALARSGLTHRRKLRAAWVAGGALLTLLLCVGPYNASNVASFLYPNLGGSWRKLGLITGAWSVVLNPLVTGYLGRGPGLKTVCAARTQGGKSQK
T2 sequence (Q9NQS5 whole entry): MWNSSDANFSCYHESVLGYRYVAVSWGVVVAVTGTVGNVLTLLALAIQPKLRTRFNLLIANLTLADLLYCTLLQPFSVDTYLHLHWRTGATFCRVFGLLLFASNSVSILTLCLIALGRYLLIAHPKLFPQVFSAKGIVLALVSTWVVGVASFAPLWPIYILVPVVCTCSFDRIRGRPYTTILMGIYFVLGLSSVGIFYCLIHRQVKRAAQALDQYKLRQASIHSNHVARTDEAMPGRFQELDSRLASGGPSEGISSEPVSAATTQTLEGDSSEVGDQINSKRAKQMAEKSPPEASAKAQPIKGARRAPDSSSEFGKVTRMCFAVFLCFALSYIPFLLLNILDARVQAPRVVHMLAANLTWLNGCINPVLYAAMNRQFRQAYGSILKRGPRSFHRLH

On to `COc1ccc2[nH]cc(CC3C(=O)Nc4ccc(F)cc43)c2c1` (stereo not drawn), for which the inhibition entry in assay [1] and in assay [2] was “inactive” in each case. In addition, the result in assay [3] and in assay [6] was inactive. Besides, the EC50 – broadly, the concentration at which the effect is half-maximal – in assay [4] is more than 10 µM. Besides, the Emax (as a rule, the greatest response seen or fitted, relative to the assay's reference) in assay [5] was -10%.
In the case of `Brc1ccc2[nH]cc(Cc3c[nH]c4ccc(Br)cc34)c2c1`, in assay [1], the inhibition entry was “inactive”. Further, the outcome in assay [3] and in assay [6] was inactive. Moreover, the EC50 in assay [4] stood at 3.44 µM. The Emax in assay [5] came out at 106%.
As to `COc1cccc2c(Cc3c[nH]c4c(OC)cccc34)c[nH]c12`, the inhibition entry in assay [1] and in assay [2] was “inactive” in each case. The outcome in assay [3] and in assay [6] was inactive. The EC50 in assay [4] is more than 10 µM. In addition, in assay [5], the Emax stood at 18%.
Take `O=Cc1ccc2[nH]cc(Cc3c[nH]c4ccc(C=O)cc34)c2c1`: the inhibition entry in assay [1] and in assay [2] was “inactive” in each case. In addition, the outcome in assay [3] and in assay [6] was inactive. In assay [4], the EC50 is more than 10 µM. The Emax in assay [5] is -4%.
Regarding `O=C(O)c1ccc2[nH]cc(Cc3c[nH]c4ccccc34)c2c1`, the inhibition result in assay [1] and in assay [2] was “inactive” in each case. Further, the outcome in assay [3] and in assay [6] was inactive. In addition, the EC50 in assay [4] is more than 10 µM. Besides, the Emax in assay [5] was 5%.
Consider `COc1cccc2[nH]cc(Cc3c[nH]c4cccc(OC)c34)c12`, for which the inhibition result in assay [1] and in assay [2] was “inactive” each time. The outcome in assay [3] and in assay [6] was inactive. Also, in assay [4], the EC50 is not below 10 µM. Besides, the Emax in assay [5] stood at 47%.
As for `Cc1ccccc1C#Cc1ccc(CCC(=O)O)cc1`, the result in assay [6] was inactive.
For the molecule `COC(=O)c1ccc2[nH]cc(Cc3c[nH]c4ccccc34)c2c1`, the inhibition entry in assay [1] was “inactive”. Also, the result in assay [3] and in assay [6] was inactive. The EC50 in assay [4] stood at 10 µM. Further, in assay [5], the Emax is 57%.
With `COc1ccc2[nH]cc(/C=C3\C(=O)Nc4ccccc43)c2c1`, the inhibition result in assay [1] and in assay [2] was “inactive” throughout. The result in assay [3] and in assay [6] was inactive. Moreover, the EC50 in assay [4] is more than 10 µM. In assay [5], the Emax is -10%.
Take `O=C1Nc2ccccc2C1=Cc1c[nH]c2ccc(F)cc12`: the inhibition entry in assay [1] and in assay [2] was “inactive” in each case. Besides, the result in assay [3] and in assay [6] was inactive. Besides, the EC50 in assay [4] was more than 10 µM. The Emax in assay [5] is -1%.
With `COC(=O)c1ccc2[nH]cc(Cc3c[nH]c4ccc(C(=O)OC)cc34)c2c1`, the inhibition entry in assay [1] and in assay [2] was “inactive” throughout. For the same molecule, the outcome in assay [3] and in assay [6] was inactive. Moreover, the EC50 in assay [4] was more than 10 µM. The Emax in assay [5] was 11%.
As to `COc1ccc2[nH]cc(CC3C(=O)Nc4ccccc43)c2c1` (stereo not drawn), the inhibition entry in assay [1] and in assay [2] was “inactive” each time. Besides, the outcome in assay [3] and in assay [6] was inactive. The EC50 in assay [4] was more than 10 µM. Further, the Emax in assay [5] was -21%.
Turning to `N#Cc1ccc2[nH]cc(Cc3c[nH]c4ccc(C#N)cc34)c2c1`, the inhibition entry in assay [1] and in assay [2] was “inactive” each time. Moreover, the result in assay [3] and in assay [6] was inactive. Also, the EC50 in assay [4] was not below 10 µM. In addition, the Emax in assay [5] is 49%.
As to `c1ccc(COc2ccc3[nH]cc(Cc4c[nH]c5ccc(OCc6ccccc6)cc45)c3c2)cc1`, the inhibition entry in assay [1] and in assay [2] was “inactive” each time. Also, the result in assay [3] and in assay [6] was inactive. Further, the EC50 in assay [4] was more than 10 µM. The Emax in assay [5] worked out at 36%.
In the case of `Cc1ccc2c(Cc3c[nH]c4cc(C)ccc34)c[nH]c2c1`, the inhibition entry in assay [1] and in assay [2] was “inactive” each time. Besides, the outcome in assay [3] and in assay [6] was inactive. The EC50 in assay [4] is more than 10 µM. Further, in assay [5], the Emax was -22%.
As to `Clc1ccc(C(c2c[nH]c3ccccc23)c2c[nH]c3ccccc23)cc1`, the inhibition entry in assay [1] and in assay [2] was “inactive” each time. The result in assay [3] and in assay [6] was inactive. In addition, the EC50 in assay [4] was more than 10 µM. Further, the Emax in assay [5] was -4%.
Consider `O=C1Nc2ccc(F)cc2/C1=C/c1c[nH]c2ccc(F)cc12`, for which the inhibition result in assay [1] and in assay [2] was “inactive” each time. Besides, the outcome in assay [3] and in assay [6] was inactive. The concentration for a half-maximal effect (EC50) in assay [4] was more than 10 µM. Besides, the Emax in assay [5] came to 5%.
For the molecule `COc1ccc2c(Cc3c[nH]c4cc(OC)ccc34)c[nH]c2c1`, the inhibition result in assay [1] and in assay [2] was “inactive” each time. Moreover, the outcome in assay [3] and in assay [6] was inactive. The concentration giving a half-maximal response (EC50) in assay [4] was more than 10 µM. Besides, in assay [5], the Emax is 31%.
With `Fc1ccc(C(c2c[nH]c3ccccc23)c2c[nH]c3ccccc23)cc1`, the inhibition entry in assay [1] and in assay [2] was “inactive” in each case. Further, the outcome in assay [3] and in assay [6] was inactive. Besides, in assay [4], the EC50 is more than 10 µM. In addition, the Emax in assay [5] came to 8%.
Regarding `COc1ccc(C(c2c[nH]c3ccccc23)c2c[nH]c3ccccc23)cc1`, the inhibition result in assay [1] and in assay [2] was “inactive” in each case. For the same molecule, the result in assay [3] and in assay [6] was inactive. For the same molecule, in assay [4], the EC50 was more than 10 µM. Besides, the Emax in assay [5] was -3%.
`O=[N+]([O-])c1ccc2[nH]cc(Cc3c[nH]c4ccc([N+](=O)[O-])cc34)c2c1`: the inhibition entry in assay [1] and in assay [2] was “inactive” throughout. The outcome in assay [3] and in assay [6] was inactive. Moreover, in assay [4], the EC50 was more than 10 µM. Besides, the Emax in assay [5] was 31%.
For the molecule `O=C1Nc2ccccc2C1Cc1ccc2[nH]ccc2c1` (stereo not drawn), the inhibition entry in assay [1] and in assay [2] was “inactive” throughout. Moreover, the outcome in assay [3] and in assay [6] was inactive. Besides, the concentration for a half-maximal effect (EC50) in assay [4] is more than 10 µM. The Emax in assay [5] came to 7%.
Turning to `O=[N+]([O-])c1ccc(C(c2c[nH]c3ccccc23)c2c[nH]c3ccccc23)cc1`, the inhibition entry in assay [1] and in assay [2] was “inactive” throughout. The outcome in assay [3] and in assay [6] was inactive. The EC50 in assay [4] is more than 10 µM. Also, the Emax in assay [5] stood at 6%.
As to `O=C1Nc2ccc(F)cc2C1Cc1c[nH]c2ccc(F)cc12` (stereo not drawn), the inhibition result in assay [1] and in assay [2] was “inactive” throughout. Besides, the outcome in assay [3] and in assay [6] was inactive. The EC50 in assay [4] is more than 10 µM. The Emax in assay [5] was 16%.
Regarding `Clc1cc(Cl)c2c(Cc3c[nH]c4cc(Cl)cc(Cl)c34)c[nH]c2c1`, the inhibition entry in assay [1] and in assay [2] was “inactive” in each case. For the same molecule, the result in assay [3] and in assay [6] was inactive. Also, the EC50 in assay [4] is not below 10 µM. Further, the Emax in assay [5] amounted to 51%.
With `Clc1ccc2[nH]cc(Cc3c[nH]c4ccc(Cl)cc34)c2c1`, the inhibition entry in assay [1] is “inactive”. Further, the result in assay [3] and in assay [6] was inactive. In assay [4], the 50% effective concentration (EC50) was found to be 4.96 µM. Moreover, the Emax in assay [5] was found to be 86%.
